Active and inactive are the calls of the source. No cut-off for these calls is given here.
Tests used:
[1] = target: Neutrophil collagenase (Homo sapiens, UniProt P22894); assay: Inhibition of recombinant human MMP8 catalytic domain (Phe99 to Gln269 residues) expressed in Escherichia coli using McaKPLGL-Dpa-AR-NH2 as substrate by fluorescence spectrophotometric method
Procedure, shortened: (§1)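 Enzymes and their substrates were obtained as in earlier work, and inhibition was run by a previously reported protocol. Ki values were measured in triplicate.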

[2] = system: Mus musculus; assay: Time at which plasma concentration stays above in-vitro Ki for ADAM10 in CD-1 mouse at 10 mg/kg, ip by UPLC analysis; format: ADME, organism-based; settings: in vivo
Procedure, shortened: (§2)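 Male CD-1 mice, 6–7 weeks old, about 30 g, fed and watered ad libitum. Single dose of 10 mg/kg ip or 25 mg/kg sc, given as 100 μL formulation; n = 3 per time point per route. At set times, blood was taken by cardiac puncture with heparinized syringes and spun to plasma. Brains were harvested after transcardiac saline perfusion, weighed and flash-frozen. Brain levels are in pmol/mg tissue.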

[3] = target: T1, Disintegrin and metalloproteinase domain-containing protein 10 (Homo sapiens, UniProt O14672); assay: Inhibition of recombinant human C-terminal His10-tagged ADAM10 (Thr214 to Glu672 residues) expressed in baculovirus infected Sf21 cells using McaKPLGL-Dpa-AR-NH2 as substrate by fluorescence spectrophotometric method; procedure, shortened: as §1
T1 sequence (O14672 whole entry): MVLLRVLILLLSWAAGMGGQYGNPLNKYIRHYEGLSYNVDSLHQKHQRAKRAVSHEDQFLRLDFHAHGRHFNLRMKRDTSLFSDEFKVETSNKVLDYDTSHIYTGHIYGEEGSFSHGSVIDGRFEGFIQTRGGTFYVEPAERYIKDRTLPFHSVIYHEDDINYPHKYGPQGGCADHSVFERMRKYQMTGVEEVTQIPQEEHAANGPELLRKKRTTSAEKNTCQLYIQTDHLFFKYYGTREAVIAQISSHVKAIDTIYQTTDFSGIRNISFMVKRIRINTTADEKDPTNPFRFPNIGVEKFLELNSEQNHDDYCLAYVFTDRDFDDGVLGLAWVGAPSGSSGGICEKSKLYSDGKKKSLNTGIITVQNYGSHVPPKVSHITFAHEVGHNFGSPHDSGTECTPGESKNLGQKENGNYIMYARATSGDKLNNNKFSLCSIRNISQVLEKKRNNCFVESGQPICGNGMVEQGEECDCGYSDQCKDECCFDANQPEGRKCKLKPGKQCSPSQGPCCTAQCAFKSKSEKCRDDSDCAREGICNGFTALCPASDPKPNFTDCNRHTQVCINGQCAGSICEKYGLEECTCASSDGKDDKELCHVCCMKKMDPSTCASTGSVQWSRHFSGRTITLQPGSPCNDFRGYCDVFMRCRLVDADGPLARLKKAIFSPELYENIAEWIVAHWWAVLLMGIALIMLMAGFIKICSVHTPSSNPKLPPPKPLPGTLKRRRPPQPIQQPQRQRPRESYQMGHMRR

[4] = system: Mus musculus; assay: Time at which brain concentration stays above in-vitro Ki for ADAM10 in CD-1 mouse at 25 mg/kg, sc by UPLC analysis; format: ADME, organism-based; settings: in vivo; procedure, shortened: as §2
[5] = AUC (0 to last) in CD-1 mouse brain assessed per mg tissue at 10 mg/kg, ip by UPLC analysis; format: ADME, organism-based; settings: in vivo; procedure, shortened: as §2
[6] = target: Matrix metalloproteinase-9 (Homo sapiens) (UniProt P14780); assay: Inhibition of recombinant human MMP9 catalytic domain (Phe107 to Pro449 residues) expressed in Escherichia coli using MOCAc-Pro-Leu-Gly-Leu-A2pr(Dnp)-Ala-Arg-NH2 as substrate at 10 uM by fluorescence spectrophotometric method relative to control
Matrix metalloproteinase-9 (Homo sapiens), sequence (P14780 whole entry, the tested form may be a part): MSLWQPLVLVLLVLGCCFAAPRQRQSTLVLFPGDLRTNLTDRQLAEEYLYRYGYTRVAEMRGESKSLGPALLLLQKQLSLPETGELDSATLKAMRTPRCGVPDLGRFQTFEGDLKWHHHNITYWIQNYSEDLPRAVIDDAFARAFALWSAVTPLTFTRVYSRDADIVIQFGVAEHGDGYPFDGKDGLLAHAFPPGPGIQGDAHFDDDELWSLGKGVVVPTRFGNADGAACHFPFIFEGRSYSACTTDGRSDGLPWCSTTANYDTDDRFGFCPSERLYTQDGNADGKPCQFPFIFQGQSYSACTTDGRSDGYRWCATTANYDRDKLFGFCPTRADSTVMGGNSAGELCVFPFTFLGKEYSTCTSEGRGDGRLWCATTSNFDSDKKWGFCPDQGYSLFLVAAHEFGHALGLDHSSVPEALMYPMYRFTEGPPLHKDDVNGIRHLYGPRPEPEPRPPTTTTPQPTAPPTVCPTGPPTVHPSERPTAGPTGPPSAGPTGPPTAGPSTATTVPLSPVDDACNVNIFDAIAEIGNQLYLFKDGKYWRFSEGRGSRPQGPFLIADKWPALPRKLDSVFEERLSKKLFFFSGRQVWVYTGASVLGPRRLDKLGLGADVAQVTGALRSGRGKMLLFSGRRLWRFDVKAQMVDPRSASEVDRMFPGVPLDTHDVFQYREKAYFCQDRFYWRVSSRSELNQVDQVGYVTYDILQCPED
Procedure, shortened: (§3)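 Single inhibitor concentration of 10 μM, reported as percent inhibition. Enzymes and substrates as in earlier work, with inhibition run by a previously reported protocol.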

[7] = Primary phase half life in CD-1 mouse brain at 25 mg/kg, sc by UPLC analysis; format: ADME, organism-based; settings: read-out: alphat1/2; procedure, shortened: as §2
[8] = AUC (0 to last) in CD-1 mouse plasma at 25 mg/kg, sc by UPLC analysis; format: ADME, organism-based; parameters: dose 25 mg/kg, route subcutaneous, time 0 - last; procedure, shortened: as §2
[9] = Primary phase half life in CD-1 mouse brain at 10 mg/kg, ip by UPLC analysis; format: ADME, organism-based; settings: read-out: alphat1/2; procedure, shortened: as §2
[10] = target: T2, Matrilysin (Homo sapiens) (UniProt P09237); assay: Inhibition of recombinant human MMP7 expressed in Escherichia coli using MOCAc-Pro-Leu-Gly-Leu-A2pr(Dnp)-Ala-Arg-NH2 as substrate at 10 uM by fluorescence spectrophotometric method; procedure, shortened: as §3
T2 sequence (whole entry): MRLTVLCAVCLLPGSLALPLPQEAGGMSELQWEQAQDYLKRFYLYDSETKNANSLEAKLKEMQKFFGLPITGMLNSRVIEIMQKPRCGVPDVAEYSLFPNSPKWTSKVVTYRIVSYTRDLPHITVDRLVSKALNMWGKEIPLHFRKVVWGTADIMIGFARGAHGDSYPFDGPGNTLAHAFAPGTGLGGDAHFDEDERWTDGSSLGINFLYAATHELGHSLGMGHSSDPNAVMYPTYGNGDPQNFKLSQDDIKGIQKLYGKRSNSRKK

[11] = Elimination half life in CD-1 mouse plasma at 25 mg/kg, sc by UPLC analysis; format: ADME, organism-based; settings: read-out: beta t1/2; procedure, shortened: as §2
[12] = Elimination half life in CD-1 mouse plasma at 10 mg/kg, ip by UPLC analysis; format: ADME, organism-based; settings: read-out: beta t1/2; procedure, shortened: as §2
[13] = target: Macrophage metalloelastase (Homo sapiens, UniProt P39900); assay: Inhibition of recombinant human MMP12 catalytic domain using Mca-PLGL-DpaAR-NH2 as substrate by fluorescence spectrophotometric method; procedure, shortened: as §1
Macrophage metalloelastase, sequence (P39900 whole entry, the tested form may be a part): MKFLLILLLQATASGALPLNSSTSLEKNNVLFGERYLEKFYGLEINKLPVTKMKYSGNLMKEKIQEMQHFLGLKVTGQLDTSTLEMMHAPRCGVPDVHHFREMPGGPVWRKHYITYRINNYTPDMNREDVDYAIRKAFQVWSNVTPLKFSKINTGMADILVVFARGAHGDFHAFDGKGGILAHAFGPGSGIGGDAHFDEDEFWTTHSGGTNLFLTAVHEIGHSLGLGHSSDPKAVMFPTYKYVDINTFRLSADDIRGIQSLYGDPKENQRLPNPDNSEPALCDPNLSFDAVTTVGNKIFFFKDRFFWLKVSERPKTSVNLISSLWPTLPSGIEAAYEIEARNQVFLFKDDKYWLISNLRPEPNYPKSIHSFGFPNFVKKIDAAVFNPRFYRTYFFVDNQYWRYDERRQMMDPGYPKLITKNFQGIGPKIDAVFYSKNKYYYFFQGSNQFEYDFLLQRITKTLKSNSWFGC

[14] = AUC (0 to infinity) in CD-1 mouse plasma at 10 mg/kg, ip by UPLC analysis; format: ADME, organism-based; parameters: dose 10 mg/kg, route intraperitoneal, time infinity; procedure, shortened: as §2
[15] = target: Stromelysin-1 (Homo sapiens) (UniProt P08254); assay: Inhibition of recombinant human MMP3 catalytic domain expressed in Escherichia coli at 10 uM using MOCAc-Arg-Pro-LysPro-Val-Glu-Nva-Trp-Arg-Lys(Dnp)-NH2 as substrate by fluorescence spectrophotometric method relative to control; procedure, shortened: as §3
Stromelysin-1 (Homo sapiens), sequence (P08254 100-477 limits assumed): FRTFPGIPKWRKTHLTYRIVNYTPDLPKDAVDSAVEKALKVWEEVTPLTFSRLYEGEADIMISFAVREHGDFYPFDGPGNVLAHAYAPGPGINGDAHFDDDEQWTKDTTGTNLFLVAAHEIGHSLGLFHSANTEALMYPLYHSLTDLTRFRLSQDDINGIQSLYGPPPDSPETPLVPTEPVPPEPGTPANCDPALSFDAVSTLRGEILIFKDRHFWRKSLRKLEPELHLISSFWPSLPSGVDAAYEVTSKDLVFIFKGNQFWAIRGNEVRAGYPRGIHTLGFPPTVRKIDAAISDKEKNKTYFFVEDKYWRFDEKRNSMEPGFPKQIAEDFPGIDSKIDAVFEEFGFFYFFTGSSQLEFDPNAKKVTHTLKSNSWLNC

[16] = AUC (0 to infinity) in CD-1 mouse brain assessed per mg tissue at 25 mg/kg, sc by UPLC analysis; format: ADME, organism-based; parameters: dose 25 mg/kg, route subcutaneous, time infinity; settings: in vivo; procedure, shortened: as §2

Neutrophil collagenase, sequence (P22894 whole entry, the tested form may be a part): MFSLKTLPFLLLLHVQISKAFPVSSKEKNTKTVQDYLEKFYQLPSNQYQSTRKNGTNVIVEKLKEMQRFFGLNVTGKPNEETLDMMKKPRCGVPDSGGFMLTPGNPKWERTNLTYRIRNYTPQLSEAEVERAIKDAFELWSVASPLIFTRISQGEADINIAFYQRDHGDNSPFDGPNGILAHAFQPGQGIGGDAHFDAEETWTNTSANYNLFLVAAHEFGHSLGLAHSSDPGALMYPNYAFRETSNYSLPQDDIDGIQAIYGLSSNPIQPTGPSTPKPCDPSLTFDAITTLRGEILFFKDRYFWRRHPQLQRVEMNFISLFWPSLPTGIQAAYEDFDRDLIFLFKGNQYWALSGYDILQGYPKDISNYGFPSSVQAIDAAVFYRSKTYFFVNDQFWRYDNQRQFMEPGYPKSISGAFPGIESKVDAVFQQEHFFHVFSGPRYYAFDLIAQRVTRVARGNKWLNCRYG

O=C(NO)[C@H]1C[C@H](OC(=O)N2CCCC2)CC[C@@H]1C(=O)N1CCC(c2ccccc2)CC1
Ki [1]: 8700 nM
Time [2]: 6 h
Ki [3]: 73 nM
Time [4]: 100 min
AUClast [5]: 12.1 pmol·min
inhibition [6]: 25%
half-life [7]: 0.19 h
AUC(0-t) [8]: 18.4 µM·h
half-life [9]: 0.48 h
inhibition [10]: inactive
half-life [11]: 2.63 h
half-life [12]: 5.25 h
Ki [13]: 270 nM
AUC(0-inf) [14]: 3.07 µM·h
inhibition [15]: 2%
AUC [16]: 77 pmol·min/mg

From ChEMBL document CHEMBL4145666, “In Search of Selectivity in Inhibition of ADAM10” (ACS Med Chem Lett, 2018)
